Screening results (PubChem)
This is a sample that favours compounds with a hit; in the whole collection about 0.55% have one here.
OXTR potentiate: potentiators of human oxytocin receptor; P30559; CHO-OTR cells, Fluo-8 calcium fluorescence, potentiator mode; 0% = oxytocin EC15, 100% = EC100; activation, % at 3 µM; actives 0.061% (n = 320,000); AID 2445;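 active = activation above that plate's cutoff, the mean activation of tested compounds plus 3 SD, cut at about 6.6% in these data, passing the limit was not always enough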;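 note: 100% uses oxytocin at 75 nM as the full agonist control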
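test system = CHO-OTR cells, human receptor | compound = single-point 3.0 µM | schedule = 6 min compound pre-incubation at room temperature, 100 s kinetic read | signal = Fluo-8 no-wash calcium dye fluorescence, excitation 470-495 nm, emission 515-575 nm | repeats = single well per compound, singlicate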
TRPML3 agonist: agonists of human TRPML3 channel | actives 0.29% (n = 220,000) | HEK293 TRPML3-YFP, Fluo-8 calcium fluorescence; 100% = the carbachol control signal | activation, % at 3 µM | AID 1448;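 active = activation above its plate's cutoff, the mean activation of the plate's test wells plus 3 SD, cut at about 12% in these data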;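 note: 0% = DMSO only wells and 100% = carbachol wells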
Target sequence (Q8TDD5 whole entry, looked up): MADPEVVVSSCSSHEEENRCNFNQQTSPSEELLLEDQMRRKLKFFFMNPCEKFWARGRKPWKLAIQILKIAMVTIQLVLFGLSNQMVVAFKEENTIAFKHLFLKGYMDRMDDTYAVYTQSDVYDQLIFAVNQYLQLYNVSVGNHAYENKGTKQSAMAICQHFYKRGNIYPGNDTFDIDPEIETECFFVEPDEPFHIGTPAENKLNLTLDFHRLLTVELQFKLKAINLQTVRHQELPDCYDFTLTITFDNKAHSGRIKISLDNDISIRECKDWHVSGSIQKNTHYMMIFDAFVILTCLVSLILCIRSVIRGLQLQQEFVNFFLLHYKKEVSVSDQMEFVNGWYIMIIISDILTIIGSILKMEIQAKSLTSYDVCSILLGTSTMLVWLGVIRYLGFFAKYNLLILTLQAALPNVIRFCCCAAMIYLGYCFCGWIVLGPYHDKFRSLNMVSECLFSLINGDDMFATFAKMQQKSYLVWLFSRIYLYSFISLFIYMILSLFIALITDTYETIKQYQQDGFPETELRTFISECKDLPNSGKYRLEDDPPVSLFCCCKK
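Material: HEK293 cells stably carrying human TRPML3-YFP; compound dosing: single dose, 3 µM final nominal compound, 0.3% DMSO final; incubation: 1-h 37 °C dye load, 5-s basal, 120-s post-compound reads; technique: Fluo-8 intracellular calcium fluorescence, excitation 470-495 nm, emission 515-575 nm; read-out basis: percent activation from peak-to-basal fluorescence ratio, scaled between DMSO and carbachol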
TRPN1 ag: agonists of zebrafish TRPN1 channel; HEK293 zebrafish TRPN1-YFP, Fluo-8 calcium fluorescence; 100% = response to 87 µM carbachol; activation, % at 3 µM; actives 0.18% (n = 220,000); AID 1424;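 active = activation above its plate's cutoff, the mean activation of test wells on that plate plus 3 SD, cut at about 19% in these data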;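 note: 0% = DMSO alone and 100% = 87 µM carbachol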
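System: zebrafish TRPN1-YFP in HEK293 cells / Dosing: 3 µM single point / Timing: dye loading 1 h at 37 °C, then 30 min room temperature / Signal: Fluo-8 calcium fluorescence, excitation 470-495 nm, emission 515-575 nm / Read-out basis: percent activation from peak over basal fluorescence ratio, control-normalized / Control set: high carbachol 87 µM, low DMSO alone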
V1aR counter: activates human V1a receptor in oxytocin agonist counter-screen | actives 0.25% (n = 320,000) | P37288 | activation, % at 3 µM | CHO-V1R cells, Fluo-8 calcium fluorescence, agonist mode; 0% DMSO, 100% 3 nM vasopressin | AID 2797;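 active = activation above the mean activation of all tested compounds plus 3 SD, per screening run, cut at about 20% in these data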;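 note: signal is peak over basal fluorescence ratio across a 100 second FLIPR read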
OXTR ag: activates the human oxytocin receptor. CHO-OTR cells, Fluo-8 calcium fluorescence; normalized: DMSO 0%, oxytocin 100%. activation, % at 3 µM. actives 0.32% (n = 320,000);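 active = activation above the mean of all tested compounds plus 3 SD, cutoff set per screening run, cut at about 20% in these data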;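 note: peak over basal fluorescence ratio from a 100 s FLIPR kinetic read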
OXTR pot confirm: confirmation of human oxytocin receptor potentiators | CHO-OTR cells, Fluo-8 calcium fluorescence, potentiation; scaled from low-dose to maximal oxytocin | 180 tested, under 10 active | activation, % at 3 µM | shares compounds with OXTR potentiate | AID 434985;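 active = mean percent activation over triplicates above a cutoff set from solvent-only control plates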;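 note: compounds tested in the presence of an EC15 dose of oxytocin; 0% = EC15 oxytocin with DMSO and 100% = EC100 oxytocin with DMSO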
V1R ag confirm: human V1a receptor agonism, confirmation; actives 20% (n = 180); CHO-V1R cells, Fluo-8 calcium fluorescence, agonist; shares compounds with V1aR counter; activation, % at 3 µM;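 active = average activation exceeds primary screen hit cutoff, cut at about 21% in these data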;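 note: peak over basal fluorescence ratio during a 100 s FLIPR read; 0% = DMSO only wells and 100% = 3 nM vasopressin wells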
OXTR ag counter: activates oxytocin receptor in V1a agonist counter-screen; actives 10% (n = 180); activation, % at 3 µM; CHO-OTR cells, Fluo-8 calcium fluorescence; shares compounds with V1aR counter;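 active = mean activation over three repeats above the cutoff from the earlier oxytocin receptor agonist screen, cut at about 20% in these data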;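 note: peak over minimum fluorescence ratio within a 100 second FLIPR read; 0% = DMSO only wells and 100% = oxytocin high control wells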
* = called active by the depositor; · = no result given.

SMILES | OXTR potentiate | TRPML3 agonist | TRPN1 ag | V1aR counter | OXTR ag | V1R ag confirm | OXTR ag counter | others
CCOC(=O)N1CCN(S(=O)(=O)c2ccc(OC)c(Cl)c2Cl)CC1 | -17 | 1 | 2 | 3 | 4 | · | ·
COc1cc(C(=O)NNC(=S)NC(=O)c2ccccc2C)cc(OC)c1OC | -5 | 5 | 3 | 29* | 9 | 11 | 8
O=C1/C(=C/c2cccs2)CCC/C1=C\c1cccs1 | -3 | · | · | 2 | 0 | · | ·
Cc1noc(C(F)(F)F)c1C(=O)NNC(=O)c1cccc(C(F)(F)F)c1 | -3 | 1 | 0 | 20* | -1 | 1 | 0
Nc1c(C(=O)NCc2ccccc2)nnn1Cc1ccccc1 | -7 | 0 | 0 | 4 | 2 | · | ·
COC(=O)C(/C=N/OCc1ccc([N+](=O)[O-])cc1)NC(=O)c1ccccc1 (stereo not drawn) | -29 | 3 | 3 | 25* | 14 | 11 | 18
CC(NC(=O)Nc1ccc([N+](=O)[O-])cc1)C(c1ccccc1)N1CCOCC1 (stereo not drawn) | -12 | 0 | 1 | 52* | 20 | 26* | 8
CC1=NN(c2ccccc2)C(=O)/C1=C/N(C)C | -2 | 1 | 1 | -1 | 0 | · | ·
S=c1[nH]nc(-c2cccs2)n1/N=C/c1c(Cl)cccc1Cl | -10 | 1 | -3 | 27* | 13 | 14 | 1
CC(=O)c1cc2c(cc1NC(=O)Cc1c(C)noc1C)OCO2 | 3 | · | · | 2 | 2 | · | ·
CCN1C(=O)C(=Cc2cccc(OC)c2Oc2ccc([N+](=O)[O-])cc2[N+](=O)[O-])SC1=S | 0 | · | · | -1 | -1 | · | ·
COc1cccc(-c2c(C(=O)N/N=C/c3ccsc3)nnn2-c2nonc2N)c1 | -8 | · | · | 25* | 8 | 17 | 5
O=C(c1ccccc1)N1CCN(S(=O)(=O)N2CCOCC2)CC1 | 14* | 1 | 1 | 1 | 2 | · | · | OXTR pot confirm=-2
CCOC(=O)N1CCN(C(=O)c2ccccc2NC(=O)COc2ccccc2)CC1 | -2 | · | · | 0 | 0 | · | ·
CC(NC(=O)Nc1ccc(Cl)c(Cl)c1)C(c1ccccc1)N1CCOCC1 (stereo not drawn) | -18 | 0 | 1 | 44* | 14 | 25* | 8
O=C(CSc1ncc(-c2ccc(F)cc2)n1Cc1ccco1)Nc1nccs1 | -34 | -1 | 0 | 29* | 16 | 11 | 16
CCCCn1c(-c2ccoc2C)n[nH]c1=S | 10* | 0 | -1 | 0 | 1 | · | · | OXTR pot confirm=-7
CN(CC(=O)NCc1ccc(F)cc1)CC(=O)Nc1ccc(Cl)c(C(F)(F)F)c1 | -15 | · | · | 29* | 16 | 10 | 13
COc1cccc(-c2c(C(=O)N/N=C(\C)c3ccc(Cl)s3)nnn2-c2nonc2N)c1 | -6 | · | · | 25* | 18 | 8 | 1
COc1ccc(S(=O)(=O)Nc2ccc(S(=O)(=O)N3CCCC3)cc2)cc1 | -5 | 0 | -1 | 0 | 0 | · | ·
Cc1ccc(CONC(=O)c2cccc([N+](=O)[O-])c2)cc1 | -5 | · | · | 1 | 0 | · | ·
COc1ccc(NC(=O)CN(C)C(=O)C2(c3ccccc3)CCCC2)cc1 | -4 | · | · | 0 | -1 | · | ·
COc1cccc(/C=N/Nc2nc(Nc3ccccc3)nc(-n3nc(C)cc3C)n2)c1O | -21 | 1 | 3 | 21* | 15 | 6 | 1
COCCCN1CC(=O)N2C(c3ccccc3)c3[nH]c4ccccc4c3C[C@H]2C1=O (stereo partly drawn) | 8.7* | · | · | 1 | 0 | · | · | OXTR pot confirm=-5
CCC(C)c1ccccc1N1CC(C(=O)NCCCn2nc(C)cc2C)CC1=O (stereo not drawn) | -4 | · | · | -1 | 1 | · | ·
SMILES | OXTR potentiate | TRPML3 agonist | TRPN1 ag | V1aR counter | OXTR ag | V1R ag confirm | OXTR ag counter | others
CCC[C@@H]1C[C@@H](C(=O)N[C@@H](C2O[C@H](SC)[C@H](O)[C@@H](O)[C@H]2O)[C@H](C)Cl)N(C)C1 (stereo partly drawn) | -2 | 1 | 0 | 43* | 1 | 4 | 1
COC(=O)C1CCN(C(=O)COC(=O)CSc2ccc(C(N)=O)cc2[N+](=O)[O-])CC1 | -7 | · | · | 0 | -1 | · | ·
CC(C)C(C(=O)Nc1ccncc1)c1ccc(Cl)cc1 (stereo not drawn) | -12 | · | · | 27* | 14 | 12 | 16
CCCCCCCCCCC[N+](C)(C)CC/C=C1/c2ccccc2Sc2ccc(Cl)cc21 | -13 | · | · | 38* | 1 | 11 | 17
Cc1ccc(/C=N/n2c(-c3cccs3)n[nH]c2=S)cc1 | -13 | 0 | -2 | -1 | -3 | · | ·
CCOc1ccc(NC(=O)c2ccc3c(c2)N(Cc2ccc(F)cc2)C(=O)CS3=O)cc1 (stereo not drawn) | 12* | 0 | 2 | -1 | -1 | · | · | OXTR pot confirm=-3
COc1ccc(CCC(=O)OCC(=O)NCc2ccccc2)cc1 | 5 | · | · | -1 | -1 | · | ·
O=C(COc1ccc(-c2nnco2)cc1)Nc1ccc(C(F)(F)F)cc1 | -10 | · | · | 21* | 3 | 4 | 1
Cc1ccc(S(=O)(=O)N(C)C)cc1NC(=O)C(C)OC(=O)C1CCCCC1 (stereo not drawn) | -2 | · | · | 0 | -1 | · | ·
CC(C)CN1C(=O)/C(=C/c2c(N3CCc4ccccc4C3)nc3ccccn3c2=O)SC1=S | · | 2 | 7 | · | · | · | ·
O=c1cnnc(N/N=C/c2ccc3c(c2)OCO3)[nH]1 | 10* | 1 | 1 | -1 | 0 | · | · | OXTR pot confirm=-4
Cc1ccc(C2C(C#N)=C(N)Oc3cc(N)ccc32)cc1 (stereo not drawn) | -1 | · | · | 3 | 1 | · | ·
CCCCCCCCCCOC(=O)Cn1c(COc2ccccc2OC)[n+](C)c2ccccc21 | -15 | · | · | 56* | 10 | 12 | 20
C/C(=N/NC(=O)c1ccncc1)c1cc2ccc(O)cc2oc1=O | -11 | 3 | 1 | 30* | 18 | 584* | 700*
CCOC(=O)N1CCN(Cc2nnc(-c3cccc(Br)c3)o2)CC1 | -13 | · | · | 5 | 4 | · | ·
COc1ccccc1CNC(=O)CCNS(=O)(=O)/C=C/c1ccc(C)cc1 | -2 | · | · | 0 | 0 | · | ·
O=[N+]([O-])c1ccccc1/C=N\N1CCN(Cc2ccccc2Cl)CC1 | 4 | · | · | 0 | 0 | · | ·
C[C@H](CO)N1C[C@H](C)[C@@H](CN(C)S(C)(=O)=O)Oc2ccc(NS(=O)(=O)c3ccccc3)cc2C1=O | 3 | · | · | 1 | 2 | · | ·
CNS(=O)(=O)c1cc(N(C)S(=O)(=O)c2ccc(C)cc2)c(C)cc1C | -5 | 2 | 0 | 0 | 0 | · | ·
